Source: ChEMBL document CHEMBL5058577, “EUbOPEN Chemogenomics Library 2 (Multiplex)” (2022)

Test system: Fibroblast
Experiment: Multiplex assay against human fibroblast
Assay type: toxicity, cell-based
Method in brief: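 Live cells carried four stains from seeding: Hoechst33342, BioTracker Green Microtubule Cytoskeleton Dye, MitoTracker Red and Annexin V Alexa Fluor 680. They were imaged on a CQ1 microscope at 37°C and 5% CO2 after compound addition. Using CellPathfinder machine-learning gating, cells were split into Hoechst high-intensity objects or normal cells, normal cells into healthy, pyknosed or fragmented nuclei, and pyknosed cells into mitotic or apoptotic; tubulin, mitochondrial-mass and membrane-permeability phenotypes are per cents of healthy-nucleus cells.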

[1] = 12 h, 1 µM, compound concentration 1 uM, replicate 1
[2] = 12 h, 1 µM, compound concentration 1 uM, replicate 2
[3] = 12 h, 10 µM, compound concentration 10 uM, replicate 1
[4] = 12 h, 10 µM, compound concentration 10 uM, replicate 2
[5] = 24 h, 1 µM, compound concentration 1 uM, replicate 1
[6] = 24 h, 1 µM, compound concentration 1 uM, replicate 2
[7] = 24 h, 10 µM, compound concentration 10 uM, replicate 1
[8] = 24 h, 10 µM, compound concentration 10 uM, replicate 2
[9] = 48 h, 1 µM, compound concentration 1 uM, replicate 1
[10] = 48 h, 1 µM, compound concentration 1 uM, replicate 2
[11] = 48 h, 10 µM, compound concentration 10 uM, replicate 1
[12] = 48 h, 10 µM, compound concentration 10 uM, replicate 2

CCc1nn2c(C)cc(C)nc2c1Cc1ccc(-c2nnc(C3CCNCC3)o2)cc1
Population Apoptotic (%) [1]: 34%
Population Fragmented Nuclei (%) [1]: 17%
Population Healthy Nuclei (%) [1]: 63%
Population Hoechst High Intensity Objects (%) [1]: 2%
Population Membrane Permeable-Phenotype (%) [1]: 2%
Population Mitochondria Different-Phenotype (%) [1]: 5%
Population Mitotic Cells (%) [1]: 65%
Population Normal (%) [1]: 97%
Population Pyknosed Nuclei (%) [1]: 19%
Population Tubulin-Different-Phenotype (%) [1]: 35%
Total Cell Count [1]: 153
Population Apoptotic (%) [2]: 45%
Population Fragmented Nuclei (%) [2]: 19%
Population Healthy Nuclei (%) [2]: 46%
Population Hoechst High Intensity Objects (%) [2]: 6%
Population Mitochondria Different-Phenotype (%) [2]: 13%
Population Mitotic Cells (%) [2]: 54%
Population Normal (%) [2]: 93%
Population Pyknosed Nuclei (%) [2]: 33%
Population Tubulin-Different-Phenotype (%) [2]: 62%
Total Cell Count [2]: 167
Population Apoptotic (%) [3]: 51%
Population Fragmented Nuclei (%) [3]: 19%
Population Healthy Nuclei (%) [3]: 62%
Population Hoechst High Intensity Objects (%) [3]: 5%
Population Membrane Permeable-Phenotype (%) [3]: 0%
Population Mitochondria Different-Phenotype (%) [3]: 19%
Population Mitotic Cells (%) [3]: 48%
Population Normal (%) [3]: 94%
Population Pyknosed Nuclei (%) [3]: 18%
Population Tubulin-Different-Phenotype (%) [3]: 72%
Total Cell Count [3]: 188
Population Apoptotic (%) [4]: 14%
Population Fragmented Nuclei (%) [4]: 38%
Population Healthy Nuclei (%) [4]: 44%
Population Hoechst High Intensity Objects (%) [4]: 3%
Population Membrane Permeable-Phenotype (%) [4]: 5%
Population Mitochondria Different-Phenotype (%) [4]: 14%
Population Mitotic Cells (%) [4]: 85%
Population Normal (%) [4]: 96%
Population Pyknosed Nuclei (%) [4]: 17%
Population Tubulin-Different-Phenotype (%) [4]: 79%
Total Cell Count [4]: 162
Population Apoptotic (%) [5]: 52%
Population Fragmented Nuclei (%) [5]: 17%
Population Healthy Nuclei (%) [5]: 68%
Population Hoechst High Intensity Objects (%) [5]: 1%
Population Membrane Permeable-Phenotype (%) [5]: 0%
Population Mitochondria Different-Phenotype (%) [5]: 3%
Population Mitotic Cells (%) [5]: 47%
Population Normal (%) [5]: 98%
Population Pyknosed Nuclei (%) [5]: 13%
Population Tubulin-Different-Phenotype (%) [5]: 35%
Total Cell Count [5]: 153
Population Apoptotic (%) [6]: 56%
Population Fragmented Nuclei (%) [6]: 26%
Population Healthy Nuclei (%) [6]: 49%
Population Hoechst High Intensity Objects (%) [6]: 7%
Population Membrane Permeable-Phenotype (%) [6]: 6%
Population Mitochondria Different-Phenotype (%) [6]: 15%
Population Mitotic Cells (%) [6]: 43%
Population Normal (%) [6]: 92%
Population Pyknosed Nuclei (%) [6]: 23%
Population Tubulin-Different-Phenotype (%) [6]: 65%
Total Cell Count [6]: 177
Population Apoptotic (%) [7]: 53%
Population Fragmented Nuclei (%) [7]: 17%
Population Healthy Nuclei (%) [7]: 64%
Population Hoechst High Intensity Objects (%) [7]: 9%
Population Membrane Permeable-Phenotype (%) [7]: 0%
Population Mitochondria Different-Phenotype (%) [7]: 22%
Population Mitotic Cells (%) [7]: 46%
Population Normal (%) [7]: 90%
Population Pyknosed Nuclei (%) [7]: 17%
Population Tubulin-Different-Phenotype (%) [7]: 79%
Total Cell Count [7]: 185
Population Apoptotic (%) [8]: 56%
Population Fragmented Nuclei (%) [8]: 40%
Population Healthy Nuclei (%) [8]: 42%
Population Hoechst High Intensity Objects (%) [8]: 3%
Population Membrane Permeable-Phenotype (%) [8]: 11%
Population Mitochondria Different-Phenotype (%) [8]: 16%
Population Mitotic Cells (%) [8]: 44%
Population Normal (%) [8]: 96%
Population Tubulin-Different-Phenotype (%) [8]: 80%
Total Cell Count [8]: 151
Population Apoptotic (%) [9]: 76%
Population Fragmented Nuclei (%) [9]: 21%
Population Healthy Nuclei (%) [9]: 70%
Population Hoechst High Intensity Objects (%) [9]: 4%
Population Membrane Permeable-Phenotype (%) [9]: 1%
Population Mitochondria Different-Phenotype (%) [9]: 2%
Population Mitotic Cells (%) [9]: 23%
Population Normal (%) [9]: 95%
Population Pyknosed Nuclei (%) [9]: 7%
Population Tubulin-Different-Phenotype (%) [9]: 32%
Total Cell Count [9]: 172
Population Apoptotic (%) [10]: 62%
Population Fragmented Nuclei (%) [10]: 30%
Population Healthy Nuclei (%) [10]: 54%
Population Membrane Permeable-Phenotype (%) [10]: 3%
Population Mitochondria Different-Phenotype (%) [10]: 12%
Population Mitotic Cells (%) [10]: 37%
Population Pyknosed Nuclei (%) [10]: 14%
Population Tubulin-Different-Phenotype (%) [10]: 54%
Total Cell Count [10]: 168
Population Apoptotic (%) [11]: 84%
Population Fragmented Nuclei (%) [11]: 23%
Population Healthy Nuclei (%) [11]: 62%
Population Hoechst High Intensity Objects (%) [11]: 9%
Population Membrane Permeable-Phenotype (%) [11]: 0%
Population Mitochondria Different-Phenotype (%) [11]: 16%
Population Mitotic Cells (%) [11]: 15%
Population Normal (%) [11]: 90%
Population Pyknosed Nuclei (%) [11]: 13%
Population Tubulin-Different-Phenotype (%) [11]: 73%
Total Cell Count [11]: 208
Population Apoptotic (%) [12]: 54%
Population Fragmented Nuclei (%) [12]: 45%
Population Healthy Nuclei (%) [12]: 47%
Population Hoechst High Intensity Objects (%) [12]: 2%
Population Membrane Permeable-Phenotype (%) [12]: 2%
Population Mitochondria Different-Phenotype (%) [12]: 17%
Population Mitotic Cells (%) [12]: 45%
Population Normal (%) [12]: 97%
Population Pyknosed Nuclei (%) [12]: 7%
Population Tubulin-Different-Phenotype (%) [12]: 78%
Total Cell Count [12]: 161
